Activity calls are given as the source filed them. The calls are words filed in the database; no cut-off is given here.
How the values were obtained:
[1] = target: T1, Heat shock protein HSP90 (Homo sapiens) (UniProt P07900+P08238); assay: Inhibition of HSP90 in human MCF7 cells assessed as decrease in phosphorylation of AKT after 48 hrs by Western blot analysis; format: cell-based
Method in brief: (§1)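 Cells are treated 48 h and washed twice in ice-cold PBS. They are lysed on ice for 20 min and spun at 13,000 g, 4 °C. 20 μg protein is run on 8-12% SDS-PAGE and transferred to PVDF. Membranes are probed overnight at 4 °C with primary antibodies (Bcl-xL, cleaved caspase-3, mTOR/p-mTOR, MAPK/p-MAPK, Akt/p-Akt, HIF-1α, survivin; β-actin/GAPDH loading). HRP secondary and chemiluminescence detection follow.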

MCF7 [2] = assay: Induction of apoptosis in human MCF7 cells assessed as increase in early apoptotic cells after 36 hrs by Annexin V-FITC/propidium iodide double staining-based flow cytometry; format: functional, cell-based
Method in brief: (§2)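 Cells (1×10^5/well) are cultured 24 h, then treated in triplicate for 36 h at 0.5, 1.0, 2.0 or 4.0 μM. Vehicle is 1‰ DMSO in complete medium. Cells are stained with FITC-Annexin V and PI for 15 min in the dark and analysed by flow cytometry. Mean±SD of three independent experiments.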

MCF7 [3] = assay: Induction of apoptosis in human MCF7 cells assessed as decrease in Bcl-xL expression at 1 to 4 uM after 48 hrs by Western blot analysis
MCF7 [4] = assay: Potency index, ratio of deguelin IC50 to test compound IC50 for human MCF7 cells; format: functional
Method in brief: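 MTT assay on MCF-7 cells. Cells were seeded at 4,000/well and pre-incubated 24 h at 37 °C in humidified 5% CO2, then exposed to a range of compound concentrations for 72 h, with DMSO at no more than 0.25%. Absorbance was read at 570 nm, in quadruplicate, repeated three times. The IC50 for each test compound and for deguelin is the mean of three independent experiments, and the index is the deguelin IC50 divided by the compound IC50.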

NCI-H1299 = assay: Antiproliferative activity against human NCI-H1299 cells after 72 hrs by MTT assay; format: functional, cell-based; details: NCI-H1299, 72 h
Method in brief: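 Cells in RPMI 1640 are seeded at 4,000 cells/well and held 24 h at 37 °C, 5% CO2. Medium is replaced with compound-containing medium (DMSO ≤0.25%) for 72 h at 37 °C. MTT read-out by absorbance at 570 nm. Quadruplicate wells, repeated three times; values are means of three independent experiments.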

MCF7 [5] = assay: Cell cycle arrest in human MCF7 cells assessed as accumulation at G2 phase at 2 uM after 48 hrs by propidium iodide staining-based flow cytometry (reference value: 22.74%); format: functional
Method in brief: (§3)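 5×10^4 cells are seeded, incubated overnight, then treated 48 h. Cells are washed in cold PBS and fixed in 70% ethanol at −20 °C for 12 h. They are then stained with 100 µg/mL RNase plus 50 µg/mL PI in PBS, 37 °C for 30 min. DNA content is measured by flow cytometry.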

MCF7 [6] = assay: Cell cycle arrest in human MCF7 cells assessed as increase in accumulation at S phase after 48 hrs by propidium iodide staining-based flow cytometry; format: functional; method in brief: as §3
MCF7 [7] = assay: Cell cycle arrest in human MCF7 cells assessed as accumulation at G1 phase at 0.5 uM after 48 hrs by propidium iodide staining-based flow cytometry (reference value: 60.61%); format: functional; method in brief: as §3
[8] = target: T1, Heat shock protein HSP90 (Homo sapiens); assay: Inhibition of HSP90 in human MCF7 cells assessed as decrease in phosphorylation of MAPK after 48 hrs by Western blot analysis; format: cell-based; method in brief: as §1
MCF7 [9] = assay: Induction of apoptosis in human MCF7 cells assessed as increase in cleaved-caspase3 expression at 1 to 4 uM after 48 hrs by Western blot analysis; format: functional, cell-based; method in brief: as §1
MCF7 [10] = assay: Cell cycle arrest in human MCF7 cells assessed as accumulation at G1 phase at 4 uM after 48 hrs by propidium iodide staining-based flow cytometry (reference value: 60.61%); format: functional; method in brief: as §3
MCF7 [11] = assay: Induction of apoptosis in human MCF7 cells assessed as increase in late apoptotic cells after 36 hrs by Annexin V-FITC/propidium iodide double staining-based flow cytometry; format: functional, cell-based; method in brief: as §2
MCF7 [12] = assay: Cell cycle arrest in human MCF7 cells assessed as accumulation at G2 phase at 4 uM after 48 hrs by propidium iodide staining-based flow cytometry (reference value: 22.74%); format: functional; method in brief: as §3
[13] = target: T1, Heat shock protein HSP90 (Homo sapiens); assay: Inhibition of HSP90 in human MCF7 cells assessed as decrease in phosphorylation of mTOR after 48 hrs by Western blot analysis; format: cell-based; method in brief: as §1
MCF7 [14] = assay: Cell cycle arrest in human MCF7 cells assessed as accumulation at G2 phase at 0.5 uM after 48 hrs by propidium iodide staining-based flow cytometry (reference value: 22.74%); format: functional; method in brief: as §3
MCF7 [15] = assay: Antiinvasive activity in human MCF7 cells assessed as number of invaded cells at 1 uM after 24 hrs by crystal violet dye-based transwell matrix penetration assay (reference value: 172.1 +/- 8.3); format: functional
[16] = target: Heat shock protein HSP 90-alpha (Homo sapiens, UniProt P07900); assay: Inhibition of FITC-geldanamycin binding to recombinant human full-length C-terminal His-tagged HSP90alpha […] (1 to 732 residues) expressed in Escherichia coli after 1 hr by fluorescence polarization assay
MCF7 [17] = assay: Cell cycle arrest in human MCF7 cells assessed as accumulation at S phase at 0.5 uM after 48 hrs by propidium iodide staining-based flow cytometry (reference value: 16.64%); format: functional; method in brief: as §3
[18] = target: T1, Heat shock protein HSP90 (Homo sapiens); assay: Inhibition of HSP90 in human MCF7 cells assessed as down regulation of survivin expression after 48 hrs by Western blot analysis; format: cell-based; method in brief: as §1
MCF7 [19] = assay: Cell cycle arrest in human MCF7 cells assessed as accumulation at G1 phase at 2 uM after 48 hrs by propidium iodide staining-based flow cytometry (reference value: 60.61%); format: functional; method in brief: as §3
MCF7 [20] = assay: Induction of apoptosis in human MCF7 cells assessed as increase in late apoptotic cells at 0.5 to 4 uM after 36 hrs by Annexin V-FITC/propidium iodide double staining-based flow cytometry relative to control; format: functional; method in brief: as §2
MCF7 [21] = assay: Cell cycle arrest in human MCF7 cells assessed as accumulation at S phase at 2 uM after 48 hrs by propidium iodide staining-based flow cytometry (reference value: 16.64%); format: functional; method in brief: as §3
[22] = target: T1, Heat shock protein HSP90 (Homo sapiens); assay: Inhibition of HSP90 in human MCF7 cells assessed as down regulation of HIF-1alpha expression after 48 hrs by Western blot analysis; format: cell-based; method in brief: as §1
MCF7 [23] = assay: Antimigratory activity in human MCF7 cells at 250 to 1000 nM after 24 hrs by phase contrast inverted microscopy-based scratch wound healing assay; format: functional, cell-based
Method in brief: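 Cells are grown to confluence in DMEM with 10% FBS and scratched with a sterile 200 μL pipette tip. Wounds are imaged by phase contrast on an inverted microscope (10× objective) at 0, 24 and 48 h. Eight images per treatment are analysed by drawing lines at the wound edges of migrating cells.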

MCF7 [24] = assay: Cell cycle arrest in human MCF7 cells assessed as accumulation at S phase at 1 uM after 48 hrs by propidium iodide staining-based flow cytometry (reference value: 16.64%); format: functional; method in brief: as §3

Question: Which results are given for `COc1cc(OC)c(OC)cc1CC(=O)c1ccc2c(c1OC)C=CC(C)(C)O2`?
Answer: inhibition [1]: Dose-dependent effect; Activity (MCF7 [2]): Dose-dependent effect; Activity (MCF7 [3]): Active; Ratio IC50 (MCF7 [4]): 3; IC50 (NCI-H1299): 3.4 µM; Activity (MCF7 [5]): 34.16%; Activity (MCF7 [6]): Dose-dependent effect; Activity (MCF7 [7]): 57.49%; inhibition [8]: Dose-dependent effect; Activity (MCF7 [9]): Active; Activity (MCF7 [10]): 40.72%; Activity (MCF7 [11]): Dose-dependent effect; Activity (MCF7 [12]): 29.7%; inhibition [13]: Dose-dependent effect; Activity (MCF7 [14]): 19.51%; Activity (MCF7 [15]): 63.2; IC50 [16]: 0.06 µM; Activity (MCF7 [17]): 22.99%; inhibition [18]: Dose-dependent effect; Activity (MCF7 [19]): 46.21%; Activity (MCF7 [20]): 13.6 - 71.8%; Activity (MCF7 [21]): 19.64%; inhibition [22]: Dose-dependent effect; Activity (MCF7 [23]): Active; Activity (MCF7 [24]): 23.2%
